# Assays:
# [1] = Pharmacokinetics in rats after intravenous and oral administration; assay type: in vivo, Sprague-Dawley rats; conditions: rat; for AUC(0-inf) / AUC(0-t) / C0 / MRT last / Vd / clearance / half-life / Cmax / bioavailability / Tmax: male, Sprague-Dawley, plasma; for half-life: t1/2, rat; for half-life / Tmax / AUCextr / t1/2: n = 3
# Outline: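 Male SD rats (220–250 g), fasted 12 h, with jugular vein cannulae placed 2 days earlier under pentobarbital. Groups of 3 received 5 mg/kg iv (2 mg/mL with 30% HP-β-CD) or 100 mg/kg po (10 mg/mL suspension in 0.5% CMC-Na). Plasma (50 μL) was mixed with terfenadine internal standard and analysed by MRM LC-MS/MS (calibration 1.00–1000 ng/mL). Parameters are mean ± SD.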
# [2] = Stability in rat plasma under different storage conditions; assay type: in vitro ADME; conditions: n = 5
# [3] = autosampler for 24 h (4 °C), spiked 2.00 ng/mL
# [4] = autosampler for 24 h (4 °C), spiked 50.0 ng/mL
# [5] = autosampler for 24 h (4 °C), spiked 800 ng/mL
# [6] = long-term (30 days at -80 °C), spiked 2.00 ng/mL
# [7] = long-term (30 days at -80 °C), spiked 50.0 ng/mL
# [8] = long-term (30 days at -80 °C), spiked 800 ng/mL
# [9] = three freeze/thaw cycles, spiked 2.00 ng/mL
# [10] = three freeze/thaw cycles, spiked 50.0 ng/mL
# [11] = three freeze/thaw cycles, spiked 800 ng/mL
SMILES,"AUC(0-inf) ([1]; iv, 5 mg/kg) [ng·h/mL]","AUC(0-t) ([1]; iv, 5 mg/kg) [ng·h/mL]","C0 ([1]; iv, 5 mg/kg) [ng/mL]","MRT last ([1]; iv, 5 mg/kg) [h]","Vd ([1]; iv, 5 mg/kg) [L/kg]","clearance ([1]; iv, 5 mg/kg) [mL/min/kg]","half-life ([1]; iv, 5 mg/kg, i.v. 5 mg/kg) [h]","AUC(0-inf) ([1]; po, 100 mg/kg) [ng·h/mL]","AUC(0-t) ([1]; po, 100 mg/kg) [ng·h/mL]","Cmax ([1]; po, 100 mg/kg) [ng/mL]","MRT last ([1]; po, 100 mg/kg) [h]","bioavailability ([1]; po, 100 mg/kg) [%]","Tmax ([1]; po, 100 mg/kg, p.o. 100 mg/kg) [h]","half-life ([1]; po, 100 mg/kg, p.o. 100 mg/kg) [h]",time after which the compound could not be detected in blood ([1]; i.v. 5 mg/kg) [h],AUCextr ([1]; i.v. 5 mg/kg) [%],"t1/2 ([1]; i.v. 5 mg/kg, 5 mg/kg) [h]",time until which the compound was detectable in plasma (above LLOQ) ([1]; p.o. 100 mg/kg) [h],AUCextr ([1]; p.o. 100 mg/kg) [%],"stability, measured concentration [2, 3] [ng/mL]",further results
"C[C@@H]1CC[C@H]2[C@@H](C)C(=O)O[C@@H]3O[C@@]4(C)CC[C@@H]1[C@]32O4 [deoxyartemisinin, Deoxyartemisinin]",222 ± 47.1,219 ± 46.1,1070 ± 173,0.671 ± 0.183,48.3 ± 8,385 ± 74.5,1.12 ± 0.16,71 ± 14.1,67.3 ± 14.2,62.4 ± 31.3,1.21 ± 0.388,1.6 ± 0.317,~0.39,1.12 ± 0.156,8,1.33 ± 0.214,1.45 ± 0.059,6,5.33 ± 1.92,2.18 ± 0.10,"stability, accuracy (%, RE) [2, 4]: 99.0%; stability, measured concentration [2, 4]: 53.9 ± 1.66 ng/mL; stability, accuracy (%, RE) [2, 5]: 99.0%; stability, measured concentration [2, 5]: 782 ± 26.3 ng/mL; stability, accuracy (%, RE) [2, 6]: 101.5%; stability, measured concentration [2, 6]: 2.03 ± 0.07 ng/mL; stability, accuracy (%, RE) [2, 7]: 108.4%; stability, measured concentration [2, 7]: 54.2 ± 1.91 ng/mL; stability, accuracy (%, RE) [2, 8]: 96.0%; stability, measured concentration [2, 8]: 768 ± 50.2 ng/mL; stability, measured concentration [2, 9]: 1.98 ± 0.08 ng/mL; stability, accuracy (%, RE) [2, 10]: 109.1%; stability, measured concentration [2, 10]: 52.3 ± 0.99 ng/mL; stability, accuracy (%, RE) [2, 11]: 109.1%; stability, measured concentration [2, 11]: 774 ± 16.0 ng/mL"
"C[C@@H]1CC[C@H]2[C@@H](C)C(=O)O[C@@H]3O[C@@]4(C)CC[C@@H]1[C@]32OO4 [artemisinin, Artemisinin]",130 ± 39.1,129 ± 38.9,700 ± 166,0.408 ± 0.066,45.1 ± 12.3,674 ± 174,0.77 ± 0.06,318 ± 21.6,309 ± 22.3,65.1 ± 10.4,3.46 ± 0.249,12.2 ± 0.832,1.33 ± 0.58,2.22 ± 0.25,4,0.967 ± 0.110,0.773 ± 0.0598,12,2.89 ± 0.999,1.91 ± 0.02,"stability, accuracy (%, RE) [2, 3]: 95.7%; stability, accuracy (%, RE) [2, 4]: 91.0%; stability, measured concentration [2, 4]: 45.5 ± 0.66 ng/mL; stability, accuracy (%, RE) [2, 5]: 97.1%; stability, measured concentration [2, 5]: 777 ± 6.68 ng/mL; stability, accuracy (%, RE) [2, 6]: 97.3%; stability, measured concentration [2, 6]: 1.95 ± 0.02 ng/mL; stability, accuracy (%, RE) [2, 7]: 91.3%; stability, measured concentration [2, 7]: 45.7 ± 1.46 ng/mL; stability, accuracy (%, RE) [2, 8]: 95.2%; stability, measured concentration [2, 8]: 762 ± 9.29 ng/mL; stability, accuracy (%, RE) [2, 9]: 95.2%; stability, measured concentration [2, 9]: 1.90 ± 0.02 ng/mL; stability, accuracy (%, RE) [2, 10]: 95.2%; stability, measured concentration [2, 10]: 47.6 ± 0.52 ng/mL; stability, accuracy (%, RE) [2, 11]: 96.3%; stability, measured concentration [2, 11]: 770 ± 9.11 ng/mL"

# Source: PMC7808142 (ACS Omega, 2020)
